How the values were obtained:
[1] = target: Histone deacetylase 1 (Homo sapiens, UniProt Q13547); experiment: Inhibition of human HDAC-1 using RHKK(Ac) as substrate
[2] = target: Histone deacetylase 3/Nuclear receptor corepressor 2 (HDAC3/NCoR2) (Homo sapiens, UniProt O15379); experiment: Inhibition of human HDAC-3/NCOR-2 using RHKK(Ac) as substrate; format: protein-complex assay
[3] = target: T1, Polyamine deacetylase HDAC10 (Homo sapiens, UniProt Q969S8); experiment: Inhibition of human HDAC-10 using RHKK(Ac) as substrate
T1 sequence (Q969S8 whole entry): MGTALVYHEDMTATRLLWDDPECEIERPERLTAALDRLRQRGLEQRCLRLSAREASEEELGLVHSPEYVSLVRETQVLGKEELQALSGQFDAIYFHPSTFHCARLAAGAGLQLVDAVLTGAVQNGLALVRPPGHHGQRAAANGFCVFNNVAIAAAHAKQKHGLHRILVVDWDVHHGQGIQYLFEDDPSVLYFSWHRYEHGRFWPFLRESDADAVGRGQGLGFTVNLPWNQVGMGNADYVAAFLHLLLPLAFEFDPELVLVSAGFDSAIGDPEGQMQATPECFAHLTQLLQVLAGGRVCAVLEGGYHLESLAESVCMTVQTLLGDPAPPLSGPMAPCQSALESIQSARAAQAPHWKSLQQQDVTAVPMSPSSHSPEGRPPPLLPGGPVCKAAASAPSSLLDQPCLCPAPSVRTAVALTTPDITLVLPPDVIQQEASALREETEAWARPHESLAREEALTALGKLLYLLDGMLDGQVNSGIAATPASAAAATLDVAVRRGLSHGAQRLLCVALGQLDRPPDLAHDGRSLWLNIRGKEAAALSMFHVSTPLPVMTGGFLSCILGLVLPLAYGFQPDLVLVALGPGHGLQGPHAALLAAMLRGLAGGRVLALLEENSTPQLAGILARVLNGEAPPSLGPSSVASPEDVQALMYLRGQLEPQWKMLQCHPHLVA

[4] = target: T2, Histone deacetylase 8 (Homo sapiens, UniProt Q9BY41); experiment: Inhibition of human HDAC-8 using RHK(Ac)K(Ac) as substrate
T2 sequence (Q9BY41 whole entry): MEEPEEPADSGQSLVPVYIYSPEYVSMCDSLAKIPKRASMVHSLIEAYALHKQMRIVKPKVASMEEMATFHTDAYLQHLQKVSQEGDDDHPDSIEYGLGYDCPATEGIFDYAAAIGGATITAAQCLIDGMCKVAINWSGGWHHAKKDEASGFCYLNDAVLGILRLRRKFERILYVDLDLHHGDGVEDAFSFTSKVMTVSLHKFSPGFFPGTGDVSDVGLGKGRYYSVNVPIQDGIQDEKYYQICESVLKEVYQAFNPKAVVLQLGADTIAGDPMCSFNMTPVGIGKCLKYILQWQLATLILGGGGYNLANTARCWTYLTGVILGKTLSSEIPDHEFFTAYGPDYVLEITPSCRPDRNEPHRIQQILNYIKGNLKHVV

[5] = system: NCI-H460; experiment: Cytotoxicity against human NCI-H460 cells assessed as growth inhibition after 72 hrs by sulforhodamine B assay; format: functional, cell-based; conditions: NCI-H460, 72 h
Procedure, shortened: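 Log-phase NCI-H460 cells seeded, drug added 24 h later, exposed 72 h. Survival read by sulforhodamine B staining. IC50 fitted by curve analysis as the concentration halving cell number relative to untreated controls.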

Histone deacetylase 3/Nuclear receptor corepressor 2 (HDAC3/NCoR2), sequence (O15379 whole entry): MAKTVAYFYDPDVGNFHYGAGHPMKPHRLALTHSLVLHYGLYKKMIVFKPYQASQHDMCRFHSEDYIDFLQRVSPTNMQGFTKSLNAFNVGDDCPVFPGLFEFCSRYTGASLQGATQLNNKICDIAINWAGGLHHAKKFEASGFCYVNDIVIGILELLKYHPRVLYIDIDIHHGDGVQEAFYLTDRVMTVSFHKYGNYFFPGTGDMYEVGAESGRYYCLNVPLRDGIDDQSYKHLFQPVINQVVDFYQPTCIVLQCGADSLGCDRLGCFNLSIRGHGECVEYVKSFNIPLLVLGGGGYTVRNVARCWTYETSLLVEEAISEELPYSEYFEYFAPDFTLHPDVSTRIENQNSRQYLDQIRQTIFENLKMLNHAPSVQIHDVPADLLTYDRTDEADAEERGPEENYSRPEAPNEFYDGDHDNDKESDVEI
Histone deacetylase 3/Nuclear receptor corepressor 2 (HDAC3/NCoR2), sequence (Q9Y618 whole entry, further chain): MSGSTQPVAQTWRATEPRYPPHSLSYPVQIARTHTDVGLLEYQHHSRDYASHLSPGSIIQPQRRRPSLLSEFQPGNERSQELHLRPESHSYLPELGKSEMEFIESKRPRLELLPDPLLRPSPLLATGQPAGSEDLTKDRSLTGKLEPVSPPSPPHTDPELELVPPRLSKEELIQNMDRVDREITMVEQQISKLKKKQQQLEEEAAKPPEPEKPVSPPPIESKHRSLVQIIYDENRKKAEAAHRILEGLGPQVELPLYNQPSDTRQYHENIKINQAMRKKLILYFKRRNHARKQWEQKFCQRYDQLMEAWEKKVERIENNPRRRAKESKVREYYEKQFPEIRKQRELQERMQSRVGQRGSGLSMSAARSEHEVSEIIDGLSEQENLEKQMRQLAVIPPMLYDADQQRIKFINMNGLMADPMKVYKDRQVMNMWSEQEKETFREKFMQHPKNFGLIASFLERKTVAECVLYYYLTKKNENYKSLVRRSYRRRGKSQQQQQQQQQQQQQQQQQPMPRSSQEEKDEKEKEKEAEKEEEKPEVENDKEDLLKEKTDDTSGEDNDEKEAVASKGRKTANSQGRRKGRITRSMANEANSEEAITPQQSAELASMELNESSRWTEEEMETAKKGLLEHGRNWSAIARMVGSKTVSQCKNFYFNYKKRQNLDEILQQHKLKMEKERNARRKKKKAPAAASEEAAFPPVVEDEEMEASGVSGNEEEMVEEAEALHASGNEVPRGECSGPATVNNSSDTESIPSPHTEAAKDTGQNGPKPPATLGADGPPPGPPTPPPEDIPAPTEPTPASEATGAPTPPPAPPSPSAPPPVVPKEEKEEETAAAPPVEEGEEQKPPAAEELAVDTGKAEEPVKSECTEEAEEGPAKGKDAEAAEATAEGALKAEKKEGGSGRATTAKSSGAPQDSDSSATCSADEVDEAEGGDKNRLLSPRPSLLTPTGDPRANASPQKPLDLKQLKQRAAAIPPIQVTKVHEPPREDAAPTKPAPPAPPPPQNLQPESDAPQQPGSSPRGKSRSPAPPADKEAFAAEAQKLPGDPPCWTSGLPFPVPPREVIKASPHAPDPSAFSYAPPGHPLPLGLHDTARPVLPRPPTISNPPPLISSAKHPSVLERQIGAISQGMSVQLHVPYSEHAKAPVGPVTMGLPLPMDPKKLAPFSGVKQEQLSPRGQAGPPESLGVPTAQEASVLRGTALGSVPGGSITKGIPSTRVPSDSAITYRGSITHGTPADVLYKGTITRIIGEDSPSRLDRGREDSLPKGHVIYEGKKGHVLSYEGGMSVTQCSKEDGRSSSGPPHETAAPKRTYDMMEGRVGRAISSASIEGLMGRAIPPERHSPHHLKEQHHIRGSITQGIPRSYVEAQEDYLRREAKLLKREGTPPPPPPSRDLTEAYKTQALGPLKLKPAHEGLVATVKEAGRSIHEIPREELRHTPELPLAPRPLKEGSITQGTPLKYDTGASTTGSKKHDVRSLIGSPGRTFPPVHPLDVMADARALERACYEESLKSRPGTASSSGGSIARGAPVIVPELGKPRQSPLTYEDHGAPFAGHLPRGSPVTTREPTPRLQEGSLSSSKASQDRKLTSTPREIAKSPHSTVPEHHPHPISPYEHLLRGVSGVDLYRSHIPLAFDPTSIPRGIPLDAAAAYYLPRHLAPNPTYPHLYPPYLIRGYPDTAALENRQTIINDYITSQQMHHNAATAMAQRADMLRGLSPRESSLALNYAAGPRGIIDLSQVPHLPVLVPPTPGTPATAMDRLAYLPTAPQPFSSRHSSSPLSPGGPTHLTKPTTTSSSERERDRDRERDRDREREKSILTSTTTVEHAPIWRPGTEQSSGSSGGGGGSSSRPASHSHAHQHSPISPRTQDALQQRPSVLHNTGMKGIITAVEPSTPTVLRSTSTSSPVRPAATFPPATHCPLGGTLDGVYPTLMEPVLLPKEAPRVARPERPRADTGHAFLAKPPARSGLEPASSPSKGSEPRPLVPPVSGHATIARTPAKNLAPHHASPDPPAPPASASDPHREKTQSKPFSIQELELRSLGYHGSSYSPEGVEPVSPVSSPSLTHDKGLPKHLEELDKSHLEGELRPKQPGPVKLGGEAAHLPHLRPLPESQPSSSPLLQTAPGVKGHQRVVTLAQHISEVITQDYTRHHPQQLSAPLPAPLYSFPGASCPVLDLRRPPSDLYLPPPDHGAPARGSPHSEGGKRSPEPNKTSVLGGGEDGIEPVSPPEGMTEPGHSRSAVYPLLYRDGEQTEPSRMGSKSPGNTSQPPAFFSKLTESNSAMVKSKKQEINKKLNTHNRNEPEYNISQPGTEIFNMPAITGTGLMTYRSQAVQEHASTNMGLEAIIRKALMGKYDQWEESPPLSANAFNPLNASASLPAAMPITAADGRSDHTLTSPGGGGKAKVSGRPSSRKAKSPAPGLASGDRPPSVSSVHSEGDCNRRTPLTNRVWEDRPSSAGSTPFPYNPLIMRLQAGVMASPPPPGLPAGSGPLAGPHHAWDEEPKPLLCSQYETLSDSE
Histone deacetylase 1, sequence (Q13547 whole entry): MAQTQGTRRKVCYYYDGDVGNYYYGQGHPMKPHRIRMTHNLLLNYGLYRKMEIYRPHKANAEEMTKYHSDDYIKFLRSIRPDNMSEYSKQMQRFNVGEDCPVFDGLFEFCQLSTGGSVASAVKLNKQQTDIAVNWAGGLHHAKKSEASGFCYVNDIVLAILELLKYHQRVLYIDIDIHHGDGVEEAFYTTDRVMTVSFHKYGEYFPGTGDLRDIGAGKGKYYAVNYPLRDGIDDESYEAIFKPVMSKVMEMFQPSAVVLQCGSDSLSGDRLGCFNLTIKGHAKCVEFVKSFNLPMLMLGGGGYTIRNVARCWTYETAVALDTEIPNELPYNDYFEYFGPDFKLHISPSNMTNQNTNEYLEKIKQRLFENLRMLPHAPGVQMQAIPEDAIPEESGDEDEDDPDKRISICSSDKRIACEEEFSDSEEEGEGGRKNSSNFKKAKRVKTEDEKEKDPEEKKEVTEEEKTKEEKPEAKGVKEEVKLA

Work on `CC(C)c1cc(C(=O)N2CCc3onc(C(=O)NCCCCCCC(=O)NO)c3C2)c(O)cc1O` yielded an IC50 [1] of 2030 nM, an IC50 [2] of 4230 nM and an IC50 [3] of 886 nM. For the same molecule, the IC50 [4] was 1760 nM and the IC50 [5] was 3900 nM.
